Results reported in ChEMBL document CHEMBL1134791, “2- and 3-substituted 1,4-naphthoquinone derivatives as subversive substrates of trypanothione reductase and lipoamide dehydrogenase from Trypanosoma cruzi: synthesis and correlation between redox cycling activities and in vitro cytotoxicity” (J Med Chem, 2001).

Experiments:
Trypanosoma cruzi = experiment: In vitro antiparasitic activity against Trypanosoma cruzi was tested by sigmoidal regression analysis; format: functional; details: read-out: ED50 (the source's name)
Summary of the method: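 Mouse peritoneal macrophages (female CD1, starch-elicited, harvested 24 h) infected with L. donovani amastigotes (strain MHOM/ET/67/L82, hamster spleen) or T. cruzi Y-strain trypomastigotes (5:1, from MDCK overlay). Infected cells exposed to a 3-fold dilution series in quadruplicate for 5 days (L. donovani) or 3 days (T. cruzi). Giemsa-stained slides scored for % macrophages cleared of amastigotes versus untreated cultures. ED50 by sigmoidal regression.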

Trypanothione reductase = Trypanothione reductase (Trypanosoma cruzi, UniProt P28593); experiment: Inhibitory activity against Trypanosoma cruzi trypanothione disulfide reductase, assay in presence of 57 uM T(S)2.
Chain of Trypanothione reductase (P28593 whole entry): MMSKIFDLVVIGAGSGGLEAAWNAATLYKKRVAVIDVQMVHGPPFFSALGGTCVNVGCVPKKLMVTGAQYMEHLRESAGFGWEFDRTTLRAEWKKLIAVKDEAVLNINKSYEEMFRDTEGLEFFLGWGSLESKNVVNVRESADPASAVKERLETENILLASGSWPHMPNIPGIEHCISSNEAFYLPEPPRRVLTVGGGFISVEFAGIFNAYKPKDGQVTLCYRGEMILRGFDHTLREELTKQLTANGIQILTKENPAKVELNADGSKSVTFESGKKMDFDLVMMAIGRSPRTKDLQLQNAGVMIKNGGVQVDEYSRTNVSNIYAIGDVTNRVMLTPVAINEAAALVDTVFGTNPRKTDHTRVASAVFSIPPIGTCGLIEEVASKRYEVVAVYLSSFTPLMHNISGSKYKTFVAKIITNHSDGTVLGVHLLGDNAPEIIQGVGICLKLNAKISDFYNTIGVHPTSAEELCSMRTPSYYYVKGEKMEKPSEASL
Summary of the method: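 Assay contained 250 µM NADPH, 57 µM T(S)₂, inhibitor at 0.3–50 µM and 1% DMSO final. Started with enzyme; NADPH loss followed at 340 nm. IC50 in duplicate.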

Trypanosoma brucei = experiment: In vitro antiparasitic activity against Trypanosoma brucei was tested by sigmoidal regression analysis; format: functional; details: read-out: ED50 (the source's name)
Summary of the method: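 T. b. brucei S427 bloodstream trypomastigotes at 2 × 10⁵/mL in HMI-18 medium, in triplicate, with a 3-fold dilution series starting at 30 µM. Incubated 3 days at 37 °C in 5% CO₂. Pentamidine served as positive control. Viability read by tetrazolium colorimetric assay on day 3. ED50 by sigmoidal regression.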

SMILES | EC50 (Trypanosoma cruzi) | IC50 (Trypanothione reductase) | EC50 (Trypanosoma brucei)
CN1CCN(CCCNC(=O)CCC2=C(CCC(=O)NCCCN3CCN(C)CC3)C(=O)c3c(O)cccc3C2=O)CC1 | > 50 µM | > 50 µM | 21.5 µM
CC1=C(NCCCN2CCN(CCCN)CC2)C(=O)c2ccccc2C1=O | > 12.5 µM | 6 µM | –
CC1=C(CCCC(=O)NCCCCNCCCNC(=O)CCCC2=C(C)C(=O)c3cccc(O)c3C2=O)C(=O)c2c(O)cccc2C1=O | 46 µM | 2.3 µM | > 4.5 µM
CC1=C(CCCC(=O)O)C(=O)c2ccccc2C1=O | – | > 50 µM | –
CC1=C(CCCC(=O)NCCCN2CCN(C)CC2)C(=O)c2ccccc2C1=O | > 76 µM | 44 µM | 46 µM
CC1=C(CCCC(=O)NCCCNCCCNC(=O)CCCC2=C(C)C(=O)c3ccccc3C2=O)C(=O)c2ccccc2C1=O | > 49 µM | 11 µM | 27 µM
CC1=C(O)c2ccccc2C(=O)/C1=N\CCCN1CCN(C)CC1 | > 6.2 µM | > 57 µM | > 12.5 µM
CN1CCN(CCCNC(=O)CCCC2=C(CCCC(=O)NCCCN3CCN(C)CC3)C(=O)c3c(O)cccc3C2=O)CC1 | 59 µM | 11 µM | 259 µM
CC1=C(CCCC(=O)O)C(=O)c2c(O)cccc2C1=O | > 109 µM | > 50 µM | 78 µM
CC1=C(CCC(=O)NCCCNCCCNC(=O)CCC2=C(C)C(=O)c3ccccc3C2=O)C(=O)c2ccccc2C1=O | 47 µM | 5 µM | 4.5 µM
O=C(O)CCCC1=C(CCCC(=O)O)C(=O)c2c(O)cccc2C1=O | > 87 µM | > 50 µM | 61 µM
CC1=C(CCCC(=O)NCCCCNCCCNC(=O)CCCC2=C(C)C(=O)c3ccccc3C2=O)C(=O)c2ccccc2C1=O | > 48 µM | 4 µM | 26.6 µM
CC1=C(NCCCCN)C(=O)c2c(O)cccc2C1=O | > 12.5 µM | > 57 µM | > 12.5 µM
CC1=C(CCC(=O)N2CCN(C)CC2)C(=O)c2c(O)cccc2C1=O | > 88 µM | 50 µM | 52 µM
CC1=C(NCCCC/N=C2/C(=O)c3ccccc3C(O)=C2C)C(=O)c2ccccc2C1=O | > 12.5 µM | > 57 µM | > 12.5 µM
CN1CCN(C(=O)CCCC2=C(CCCC(=O)N3CCN(C)CC3)C(=O)c3c(O)cccc3C2=O)CC1 | > 48 µM | 17.5 µM | 31.4 µM
O=C(O)CCC1=C(CCC(=O)O)C(=O)c2c(O)cccc2C1=O | > 94 µM | > 50 µM | 59 µM
CC1=C(CCC(=O)NCCCCNCCCNC(=O)CCC2=C(C)C(=O)c3cccc(O)c3C2=O)C(=O)c2c(O)cccc2C1=O | 46 µM | 2.9 µM | 13.8 µM
O=C(O)CCCCCC1=C(CCCCCC(=O)O)C(=O)c2ccccc2C1=O | > 74 µM | > 50 µM | 48 µM
O=C(O)CCCCC1=C(CCCCC(=O)O)C(=O)c2c(O)cccc2C1=O | 80 µM | > 50 µM | > 80 µM
CN1CCN(CCCNC(=O)CCCCC2=C(CCCCC(=O)NCCCN3CCN(C)CC3)C(=O)c3c(O)cccc3C2=O)CC1 | > 46 µM | 6.2 µM | > 15 µM
CC1=C(NCCCNCCCN)C(=O)c2ccccc2C1=O | > 12.5 µM | 12 µM | > 12.5 µM
CC1=C(N2CCN(CCCN(C)C)CC2)C(=O)c2ccccc2C1=O | > 12.5 µM | > 57 µM | > 12.5 µM
CC1=C(CCC(=O)N2CCN(C)CC2)C(=O)c2ccccc2C1=O | 70 µM | > 50 µM | 9.5 µM
CC1=C(CCCC(=O)NCCCNCCCNC(=O)CCCC2=C(C)C(=O)c3cccc(O)c3C2=O)C(=O)c2c(O)cccc2C1=O | 47 µM | 2 µM | > 4.6 µM
CN1CCN(C(=O)CCC2=C(CCC(=O)N3CCN(C)CC3)C(=O)c3c(O)cccc3C2=O)CC1 | > 62 µM | > 50 µM | 22.2 µM
CC1=C(CCCC(=O)NCCCN2CCN(C)CC2)C(=O)c2c(O)cccc2C1=O | 50 µM | 32 µM | 23 µM
CC1=C(CCC(=O)O)C(=O)c2ccccc2C1=O | > 30 µM | > 50 µM | > 30 µM
CN(C)CCCN1CCN(CC2=C(N3CCN(CCCN(C)C)CC3)C(=O)c3ccccc3C2=O)CC1 | > 12.5 µM | > 57 µM | > 12.5 µM
CC1=C(CCCC(=O)N2CCN(C)CC2)C(=O)c2c(O)cccc2C1=O | > 84 µM | 42 µM | 52 µM

Results, then the compound that gave them:

EC50 (Trypanosoma cruzi) | IC50 (Trypanothione reductase) | EC50 (Trypanosoma brucei) | SMILES
24.4 µM | 1.6 µM | 0.3 µM | CC1=C(CCCCCC(=O)NCCCCNCCCNC(=O)CCCCCC2=C(C)C(=O)c3cccc(O)c3C2=O)C(=O)c2c(O)cccc2C1=O
17.2 µM | 2.5 µM | > 1.3 µM | CC1=C(CCCCC(=O)NCCCN2CCN(CCCNC(=O)CCCCC3=C(C)C(=O)c4cccc(O)c4C3=O)CC2)C(=O)c2c(O)cccc2C1=O
4 µM | 1.7 µM | > 1.5 µM | CC1=C(CCCCC(=O)NCCCCNCCCNC(=O)CCCCC2=C(C)C(=O)c3cccc(O)c3C2=O)C(=O)c2c(O)cccc2C1=O
3.5 µM | > 25 µM | 0.6 µM | CC1=C(CCNC(=O)OC(C)(C)C)C(=O)c2c(O)cccc2C1=O
12.5 µM | 2.5 µM | > 1.5 µM | CC1=C(CCCCCC(=O)NCCCNCCCNC(=O)CCCCCC2=C(C)C(=O)c3ccccc3C2=O)C(=O)c2ccccc2C1=O
42 µM | > 50 µM | > 10 µM | CC1=C(CCCCC(=O)O)C(=O)c2c(O)cccc2C1=O
9.5 µM | > 50 µM | 0.9 µM | CC1=C(CCNC(=O)OC(C)(C)C)C(=O)c2ccccc2C1=O
4 µM | 1.7 µM | 2.6 µM | CC1=C(CCCCCC(=O)NCCCCNCCCNC(=O)CCCCCC2=C(C)C(=O)c3ccccc3C2=O)C(=O)c2ccccc2C1=O
13.3 µM | > 25 µM | 2.5 µM | CC1=C(CCCCCNC(=O)OC(C)(C)C)C(=O)c2c(O)cccc2C1=O
7 µM | > 25 µM | 1.4 µM | CC1=C(CCCCNC(=O)OC(C)(C)C)C(=O)c2c(O)cccc2C1=O
13 µM | 2.7 µM | 4.9 µM | CC1=C(CCC(=O)NCCCCNCCCNC(=O)CCC2=C(C)C(=O)c3ccccc3C2=O)C(=O)c2ccccc2C1=O
44 µM | > 50 µM | > 110 µM | CC1=C(CCCCC(=O)O)C(=O)c2ccccc2C1=O
3.7 µM | > 25 µM | 0.6 µM | CC1=C(CCCNC(=O)OC(C)(C)C)C(=O)c2c(O)cccc2C1=O
13 µM | 4.5 µM | 13.7 µM | CC1=C(CCCC(=O)NCCCN2CCN(CCCNC(=O)CCCC3=C(C)C(=O)c4ccccc4C3=O)CC2)C(=O)c2ccccc2C1=O
26 µM | 1.12 µM | 7.3 µM | CC1=C(CCCCC(=O)NCCCN2CCN(CCCNC(=O)CCCCC3=C(C)C(=O)c4ccccc4C3=O)CC2)C(=O)c2ccccc2C1=O
17 µM | > 50 µM | 5.3 µM | CC1=C(CCCCCC(=O)O)C(=O)c2ccccc2C1=O
11 µM | 3.1 µM | 5.7 µM | CC1=C(CCCCCC(=O)NCCCN2CCN(CCCNC(=O)CCCCCC3=C(C)C(=O)c4ccccc4C3=O)CC2)C(=O)c2ccccc2C1=O
4.3 µM | > 50 µM | 2.7 µM | CC1=C(CCCCCNC(=O)OC(C)(C)C)C(=O)c2ccccc2C1=O
13 µM | 1.9 µM | 1.7 µM | CC1=C(CCC(=O)NCCCNCCCNC(=O)CCC2=C(C)C(=O)c3cccc(O)c3C2=O)C(=O)c2c(O)cccc2C1=O
11.4 µM | 1.6 µM | > 1.3 µM | CC1=C(CCCCCC(=O)NCCCN2CCN(CCCNC(=O)CCCCCC3=C(C)C(=O)c4cccc(O)c4C3=O)CC2)C(=O)c2c(O)cccc2C1=O
13.8 µM | > 50 µM | > 3 µM | CC1=C(CCCNC(=O)OC(C)(C)C)C(=O)c2ccccc2C1=O
9 µM | 1.4 µM | 4.4 µM | CC1=C(CCCCC(=O)NCCCCNCCCNC(=O)CCCCC2=C(C)C(=O)c3ccccc3C2=O)C(=O)c2ccccc2C1=O
40 µM | 3.7 µM | 3.2 µM | CC1=C(CCC(=O)NCCCN2CCN(CCCNC(=O)CCC3=C(C)C(=O)c4ccccc4C3=O)CC2)C(=O)c2ccccc2C1=O
4.3 µM | 0.45 µM | 1.1 µM | CC1=C(CCCCC(=O)NCCCNCCCNC(=O)CCCCC2=C(C)C(=O)c3cccc(O)c3C2=O)C(=O)c2c(O)cccc2C1=O
3 µM | 2 µM | > 1.4 µM | CC1=C(CCCCCC(=O)NCCCNCCCNC(=O)CCCCCC2=C(C)C(=O)c3cccc(O)c3C2=O)C(=O)c2c(O)cccc2C1=O
45 µM | 18.7 µM | 15.3 µM | CC1=C(CCCCC(=O)NCCCNCCCNC(=O)CCCCC2=C(C)C(=O)c3ccccc3C2=O)C(=O)c2ccccc2C1=O
32 µM | > 50 µM | > 3.3 µM | CC1=C(CCCCCC(=O)O)C(=O)c2c(O)cccc2C1=O
10.4 µM | > 25 µM | > 3 µM | CC1=C(CCCCNC(=O)OC(C)(C)C)C(=O)c2ccccc2C1=O
27 µM | – | 9.1 µM | CC1=C(CCCC(=O)N2CCN(C)CC2)C(=O)c2ccccc2C1=O
